Assay outcomes: PubChem, Broad Institute
This is one part of a sample in which hits are shown more often than they occur.
INS-1E ATP HTS – rescue of cytokine-induced death in INS-1E beta cells. INS-1E cytokine-induced death, ATP luminescence, 48 h; normalised: neutral wells 0, positive control 100. protection from cytokine-induced ATP loss, % at 10 µM. actives 0.1% (n = 20,000). AID 488910;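 active means mean replicate protection from cytokine-induced ATP loss at least 50% and at least 75% of replicates each reaching 50%; inconclusive means meets only one of the two criteria, mean or replicate share; inactive means fails both the mean and replicate share criteria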
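Assay system: INS-1E rat cells / Quantity: 8000 cells per well / Medium: RPMI without phenol red, 5% FBS / Probe or stimulus: three-cytokine cocktail (IFN-γ, TNF-α, IL-1β) / Dosing: one compound concentration, pin transfer / Timing: 48 h co-treatment, 10 min post-lysis read / Technique: CellTiter-Glo luminescence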
T cruzi intra – inhibitors of intracellular Trypanosoma cruzi; intracellular Trypanosoma cruzi in host cells, plate reader; activity score (inhibition), % at 5.01 µM; actives 4.9% (n = 22,000); in the data active means activity score above about 55%; inconclusive means no clear call, values can overlap the other calls;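 further: parasites and compound incubated about four days before reading; 0% = median of neutral control wells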
A1 apoptosis 2 – compounds inhibiting A1, read as caspase activation; MEF A1-2A-BIM cells, caspase-Glo luminescence, 3 h; percent of clofoctol response, DMSO zero; caspase activation, % (test concentration not listed); 24,000 tested, under 10 active; AID 2465; in the data active means caspase activation above about 5.9%; inconclusive means no clear call, values can overlap the other calls; inactive means below about 2.2%
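Material: A1-2A-BIM-expressing MEF cells. Buffer or medium: RPMI-1640 plus 10% FBS. Incubation: cells settled overnight, compound exposure 3 h at 37 °C, 5% CO2. Signal: Caspase-Glo 3/7 luminescence, 1 h at room temperature.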
Active calls of the source: *; ? = inconclusive; · = not tested or not shown.

SMILES	INS-1E ATP HTS	T cruzi intra	A1 apoptosis 2
O=C(N/N=C/c1ccccc1O)c1ccccc1O	-135	32	·
COc1ccc(NCc2ccc(C(=O)Nc3ccccc3N)cc2)cc1OC	·	·	0
Cc1ccc(S(=O)(=O)Nc2cccc3c2O[C@@H](CN(C)Cc2ccc(C(=O)Nc4ccccc4N)cc2)[C@@H](C)CN([C@@H](C)CO)C3=O)cc1	8	64*	-1
C[C@H]1CN([C@@H](C)CO)C(=O)c2cccc(NC(=O)c3ccncc3)c2O[C@@H]1CN(C)Cc1ccc2c(c1)OCO2	-5	78*	0
C[C@@H]1CN([C@@H](C)CO)C(=O)c2cccc(NC(=O)Nc3ccc(C(F)(F)F)cc3)c2O[C@H]1CN(C)Cc1ccc2c(c1)OCO2	-60	90*	·
C[C@H]1CN([C@@H](C)CO)C(=O)Cc2cc(NC(=O)Nc3ccc(C(F)(F)F)cc3)ccc2O[C@H]1CN(C)Cc1ccc(C(=O)Nc2ccccc2N)cc1	-40	87*	0
C[C@@H]1CN([C@H](C)CO)C(=O)c2cccc(NC(=O)c3ccc(-c4nccs4)cc3)c2O[C@H]1CN(C)Cc1ccc2c(c1)OCO2	-4	45	·
C[C@H](CO)N1C[C@H](C)[C@@H](CN(C)S(=O)(=O)c2ccccc2)Oc2c(NC(=O)Nc3ccccc3)cccc2C1=O	-4	61*	-1
O=C(N/N=C/c1ccccc1C(=O)O)c1ccccn1	-13	1	-13
COc1ccc(CN(C)C[C@H]2Oc3ccc(NC(=O)Cc4cn(C)c5ccccc45)cc3CC(=O)N([C@H](C)CO)C[C@H]2C)cc1	-7	14	1
Cc1ccc(S(=O)(=O)Nc2ccc3c(c2)CC(=O)N([C@@H](C)CO)C[C@@H](C)[C@@H](CN(C)S(=O)(=O)c2ccc(C)cc2)O3)cc1	-5	62*	2
CC(C)=CCC[C@H](C)C/C=N/NC(=O)CCCCCCC(=O)Nc1ccccc1O	6	4	-2
C[C@H](CO)N1C[C@H](C)[C@H](CN(C)Cc2ccc(-c3ccccc3)cc2)Oc2ccc(NC(=O)NC3CCCCC3)cc2CC1=O	-20	39	·
C[C@H]1CCCCO[C@H](CN(C)Cc2ccc(Cl)c(Cl)c2)[C@@H](C)CN([C@@H](C)CO)C(=O)c2cc(NS(=O)(=O)c3ccc(F)cc3)ccc2O1	·	·	-1
COc1cc(Br)cc(/C=N/NC(=O)c2ccccc2O)c1O	-125	79*	-13
COc1cc(/C=N/NC(=O)c2ccccn2)ccc1O	6	-7	-8
C[C@@H]1CN([C@@H](C)CO)C(=O)Cc2cc(NC(=O)Nc3cccc4ccccc34)ccc2O[C@H]1CN(C)CC1CC1	·	·	1
C[C@@H]1CCCCO[C@@H](CN(C)Cc2ccc(Cl)c(Cl)c2)[C@@H](C)CN([C@H](C)CO)C(=O)c2cc(NC(=O)c3ccccc3)ccc2O1	-43	65*	-1
C[C@@H]1CCCCO[C@H](CN(C)Cc2ccc(Cl)c(Cl)c2)[C@H](C)CN([C@@H](C)CO)C(=O)c2cc(NC(=O)Nc3ccc(F)cc3)ccc2O1	·	·	-2
COc1cc(O)cc(OC)c1/C=N/NC(=O)CCCCC(=O)NO	15	-15	·
C[C@@H]1CN([C@@H](C)CO)C(=O)c2cccc(NC(=O)CCCCCC(=O)Nc3ccccc3N)c2O[C@H]1CN(C)S(=O)(=O)c1ccc(F)cc1	-15	-6	·
COc1ccc(Br)c(/C=N/NC(=O)c2ccccn2)c1	-7	-6	-10
O=C(N/N=C/c1ccc(F)cc1)c1ccccc1O	-20	-18	-4
Cc1ccccc1/C=N/NC(=O)c1ccccc1O	-28	-13	-6
O=C(N/N=C/c1cccc(O)c1)c1ccccn1	-9	-6	-10
SMILES	INS-1E ATP HTS	T cruzi intra	A1 apoptosis 2
C[C@H](CO)N1C[C@H](C)[C@@H](CN(C)Cc2ccc(Oc3ccccc3)cc2)Oc2c(NC(=O)c3cnccn3)cccc2C1=O	-42	?	·
C[C@H](CO)N1C[C@H](C)[C@@H](CN(C)Cc2ccc3c(c2)OCO3)Oc2c(NC(=O)Nc3ccc(F)cc3)cccc2C1=O	-8	60*	0
C[C@H]1CN([C@@H](C)CO)C(=O)Cc2cc(NS(=O)(=O)c3ccccc3)ccc2O[C@@H]1CN(C)Cc1ccc(Cl)c(Cl)c1	-9	65*	-1
C[C@@H]1CN([C@H](C)CO)C(=O)Cc2cc(NC(=O)c3ccncc3)ccc2O[C@H]1CN(C)Cc1ccc(C(F)(F)F)cc1	5	19	0
C[C@H](CO)N1C[C@H](C)[C@H](CN(C)Cc2ccc(C(=O)O)cc2)Oc2ccc(NC(=O)Nc3cccc4ccccc34)cc2CC1=O	5	2	0
COC(=O)CCCCCCC(=O)N/N=C/c1cc(F)ccc1O	-4	-7	-1
N#Cc1ccc(/C=N/NC(=O)CCCCCCC(=O)Nc2ccccc2O)cc1	4	-11	-1
CC(C)(C)OC(=O)Nc1cccc(/C=N/NC(=O)CCCCC(=O)NO)c1	21	5	·
CC1(C)COC(CCC/C=N/NC(=O)c2ccc(C(=O)NO)cc2)OC1	33	4	0
NC(=O)COc1ccccc1/C=N/NC(=O)c1ccccc1O	-4	-34	-1
O=C(N/N=C/c1cc(Br)cc(Br)c1O)c1ccccc1O	-125	83*	-7
O=C(NO)c1cccc(C(=O)N/N=C/c2cccnc2)c1	5	-1	-1
C[C@@H]1CN([C@@H](C)CO)C(=O)c2cc(NC(=O)CCC(F)(F)F)ccc2O[C@@H](C)CCCCO[C@H]1CN(C)Cc1ccc(Cl)c(Cl)c1	·	·	0
Cc1ccc(S(=O)(=O)Nc2ccc3c(c2)C(=O)N([C@@H](C)CO)C[C@@H](C)[C@@H](CN(C)Cc2ccc(C(F)(F)F)cc2)OCCCC[C@H](C)O3)cc1	·	·	-1
COc1ccc([Si](C)(C)[C@H]2[C@H](CCO)O[C@@]3(C(=O)N(Cc4ccccc4)c4ccc(NC(=O)[C@H](C)O)cc43)[C@@H]2C)cc1	·	·	0
C=C(C)[C@@H]1CC=C(/C=N/NC(=O)c2ccccn2)CC1	-22	-11	·
C[C@@H]1CN([C@H](C)CO)C(=O)c2cc(NC(=O)Cc3cn(C)c4ccccc34)ccc2O[C@@H]1CN(C)C(=O)Nc1ccc(C(F)(F)F)cc1	-18	81*	·
O=C(CCCCCC(=O)Nc1ccccc1O)N/N=C/c1ccc(S(=O)(=O)O)o1	·	·	1
COc1ccc(S(=O)(=O)Nc2ccc3c(c2)CC(=O)N([C@H](C)CO)C[C@@H](C)[C@H](CN(C)Cc2ccccc2)O3)cc1	3	66*	0
C[C@H]1CN([C@@H](C)CO)C(=O)c2cc(NS(=O)(=O)c3ccc(F)cc3)ccc2O[C@@H]1CN(C)S(=O)(=O)c1ccc(Cl)cc1	0	5	0
C[C@H](CO)N1C[C@H](C)[C@H](CN(C)C(=O)Nc2ccccc2)Oc2ncc(C#Cc3ccc(C(F)(F)F)cc3)cc2C1=O	·	83*	0
C=C(C)[C@@H]1CC=C(/C=N/NC(=O)CCCCCCC(=O)OC)CC1	-5	8	0
C[C@H](CO)N1C[C@H](C)[C@H](CN(C)S(=O)(=O)c2ccccc2)Oc2ncc(C#Cc3ccc(C(F)(F)F)cc3)cc2C1=O	·	78*	1
C[C@H]1CN([C@@H](C)CO)C(=O)Cc2cc(NC(=O)Nc3cccc4ccccc34)ccc2O[C@@H]1CN(C)CC1CCCCC1	-24	76*	-1
